CSC inhib – blocks cancer stem cells; inhibition, % at 7.5 µM; cancer stem cell-like cells viability, luminescence; 300,000 compounds, 1.1% hits; in the data active means inhibition above about 75%; inconclusive means no clear call, values can overlap the other calls; tested in HMLE shEcad cells
Mdm2-MdmX inh – human Mdm2/MdmX binding inhibition. O15151+Q00987. 330,000 compounds, 3% hits. SaOS-2 split-luciferase Mdm2/MdmX complementation, luminescence. inhibition, % at 8 µM. AID 485346;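 active means inhibition of at least 50% at 8 µM in the primary screen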
T cruzi inh – T. cruzi replication inhibition; T. cruzi beta-gal in NIH3T3, luminescence, 90 h; inhibition, % (test concentration not listed); 300,000 compounds, 1.4% hits;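 active means mean inhibition across valid replicates above about 55%, limit read from the data; inconclusive means mean below that limit but half or more replicates reach it; inactive means mean below it, under half of replicates reach it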;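 further: signal also drops with host cell toxicity which is not excluded here; 0% = plate median of DMSO wells and 100% = zero luminescence signal; higher percent means less beta-gal luminescence so fewer parasites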
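assay system = mouse NIH/3T3 fibroblasts infected with β-gal-expressing T. cruzi Tulahuen C4 | input = 5,000 NIH/3T3 host cells per well | buffer or medium = DMEM plus 2% FBS | timing = 3 h host attachment, then at least 90 h co-culture | measured by = GalScreen luminescence, 60 min | evaluation = luminescence reflecting intracellular parasite burden, expressed as percent inhibition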
SKKanGAS inh – inhibitors of SKKanGAS S. pyogenes growth in kanamycin (SK-promoter or general growth effect); BacTiter-Glo, 6 h; inhibition, % at 7.5 µM; 300,000 compounds, 1.3% hits;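 active means mean replicate score, as percent of positive control median, at least 50; inconclusive means mean below 50 but one replicate at or above 50; inactive means mean and every replicate below 50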;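 further: strain carries kanamycin resistance gene driven by streptokinase promoter and grows in 40 µg/ml kanamycin; loss of luminescence reflects streptokinase promoter inhibition or plain growth inhibition; 0% = median of DMSO wells and 100% = positive control at its reference dose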
aSyn UTR inh – 5' untranslated region of α-synuclein, MLPCN primary screen; alpha-synuclein 5'UTR reporter, inhibitor activity; inhibition, % (tested at 7.5 µM); 300,000 compounds, 0.82% hits; in the data active means inhibition above about 60%; inconclusive means no clear call, values can overlap the other calls;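 further: H4 neuroglioblastoma cells stably carrying SNCA 5'UTR luciferase fusion; 0% = DMSO wells and 100% = positive control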
Mdm2 MdmX conf – human Mdm2/MdmX binding inhibition, confirmed; shares compounds with Mdm2-MdmX inh; luminescent assay; inhibition, % at 8 µM; 10,000 compounds, 55% hits; AID 489028; in the data active means inhibition above about 40%
FLuc counter – inhibits full-length luciferase, flagging false Mdm2/MdmX hits | shares compounds with Mdm2-MdmX inh | SaOS-2 full-length luciferase counterscreen, luminescence | inhibition, % at 8 µM | 6,200 compounds, 77% hits;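 active means mean inhibition at 8 µM reaching about 37%, which flags the compound as non-specific, limit read from the data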;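 further: p53-null SaOS-2 cells with luciferase driven by a doxycycline-inducible promoter; compound on cells about two nights before reading with doxycycline added after day one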
* = called active by the depositor; u = inconclusive; x = no result given; + = active, no number. In the library only some 5.4% were active in any assay of this set; here they are far more common.

SMILES	CSC inhib	Mdm2-MdmX inh	T cruzi inh	SKKanGAS inh	aSyn UTR inh	Mdm2 MdmX conf	FLuc counter
O=C(Nc1cccc(S(=O)(=O)NCc2ccco2)c1)c1cc(-c2ccc(F)cc2)nc2ccccc12	2	69*	49	35	-39	32	76*
Cc1ccc(/C=N/NC(=O)c2cc(-c3cccnc3)nc3ccccc23)cc1	42	54*	16	1	81*	41*	48*
COC(=O)Cn1c(=NC(=O)c2sc3ccccc3c2Cl)sc2cc(S(N)(=O)=O)ccc21	-13	64*	19	4	15	38	52*
CSC1=NC(C(Cl)(Cl)Cl)N=C(c2ccc(C)cc2)N1 (stereo not given)	57	72*	-4	14	118*	70*	67*
O=C(Oc1c(Cl)cc(Cl)c2cccnc12)c1ccco1	+	71*	68*	85*	7	60*	36*
COc1cc([C@H]2OC[C@H]3[C@@H]2CO[C@@H]3c2ccc(O[C@H]3O[C@H](CO)[C@@H](O)[C@H](O)[C@H]3O)c(OC)c2)ccc1O[C@@H]1O[C@H](CO)[C@@H](O)[C@H](O)[C@H]1O	7	-14	x	x	x	x	x
CCOc1ccc(NC(=O)Cn2nnc(C(=O)NCc3ccc4c(c3)OCO4)c2N)cc1	-4	52*	5	-1	21	18	x
CCc1nnc(NC(=O)c2cc(-c3ccccc3)nn2-c2ccccc2)s1	-5	-33	19	19	-165	x	x
CC(C)CC1NC(=O)N(CC(=O)N(C)C2CCCCC2)C1=O (stereo not given)	-12	-21	x	x	x	x	x
COc1ccc(OC)c(-c2nnc3n2N=C(c2ccc(OC)c(OC4CCCC4)c2)CS3)c1	66	84*	x	x	x	75*	66*
CN(C)CCCN1c2ccccc2Sc2ccc(Cl)cc21	18	68*	22	6	-4	13	x
COCc1ccc(CN2CCCC(C(=O)Nc3ccc(-c4cscn4)cc3)C2)o1 (stereo not given)	-4	8	7	-1	-1	x	x
CCCN1C(=O)/C(=C\C=C2/Sc3ccccc3N2CCO)SC1=S	-10	25	12	46	37	x	x
O=C(N/N=C/c1ccc([N+](=O)[O-])o1)c1cc(-c2ccncc2)nc2ccccc12	43	62*	50	8	-67	52*	44*
FC(F)(F)Oc1ccc(NC(=S)Nc2ccc(OC(F)(F)F)cc2)cc1	74	79*	33	72*	-8	17	x
COc1ccc(-n2nc(C(=O)NCC(=O)Nc3cc(OC)c(OC)c(OC)c3)c3ccccc3c2=O)cc1	-33	52*	-13	11	15	33	x
CCOc1ccc(Oc2c(/C=N/NC(=O)COc3ccccc3OC)c(C)nn2-c2ccccc2)cc1	17	56*	32	20	14	1	x
Cc1ccc(S(=O)(=O)C(NC(=O)c2ccccc2)=C(Cl)Cl)cc1	41	65*	2	0	-60	23	x
COc1ccc(-c2nn(-c3ccccc3)cc2C(=O)NC2CCC(C)CC2)cc1 (stereo not given)	-13	28	29	0	-28	x	x
CCN(c1ccc(OC)cc1)c1ncnc2nc[nH]c12	-5	63*	-4	-6	26	66*	36*
COc1ccc(C(=O)OCC2CC(c3ccccc3)=NO2)cc1OC (stereo not given)	-7	-35	3	2	18	x	x
C=C[C@@H]1c2cc(C)ccc2N(S(=O)(=O)c2ccc(C)cc2)[C@H](c2ccccc2C(F)(F)F)C1(C#N)C#N	34	-1	x	x	x	x	x
CCc1nc2sc3c(c2c(=O)n1N)CC(C)(C)OC3	-6	8	-4	-7	24	x	x
COc1cc(-c2csc(CCn3nc(C)cc3C)n2)cc(OC)c1OC	-13	-4	-18	0	11	x	x
CCCCCCCCCCn1ccc(=N)cc1	36	85*	77*	30	106*	90*	51*
SMILES	CSC inhib	Mdm2-MdmX inh	T cruzi inh	SKKanGAS inh	aSyn UTR inh	Mdm2 MdmX conf	FLuc counter
Cc1nc(C(=O)NCc2ccccc2)sc1C1(C)CC(c2cccc([N+](=O)[O-])c2)=NO1 (stereo not given)	-3	64*	49	6	25	12	x
CC(C)n1cnc2c(NCc3ccc(S(N)(=O)=O)cc3)nc(NCc3ccc(S(N)(=O)=O)cc3)nc21	15	15	-22	3	-10	x	x
CC1CCCN(C(=O)Cn2nnc(-c3ccccc3F)n2)C1 (stereo not given)	-5	3	-3	3	-103	x	x
COc1ccc(-c2nc3ccccn3c2NCc2ccc3c(c2)OCO3)cc1	27	-25	6	-1	-91	x	x
C/C(=N\NC(=O)c1ccc(NS(=O)(=O)c2cccs2)cc1)c1ccccn1	64	58*	9	26	71*	-6	x
CCOC(=O)C1CCN(C(=O)c2c(C)oc3c2C(=O)c2ccccc2C3=O)CC1	60	58*	48	15	72*	45*	67*
COc1cc(OC)cc(-c2sc3ccc(OC)cc3c2-c2ccc(OCCN3CCOCC3)cc2)c1	x	43	x	x	x	x	x
O=C(CC1SC(=Nc2ccccc2)N(CCc2ccccn2)C1=O)Nc1ccc(F)cc1 (stereo not given)	0	8	-1	1	-1	x	x
C[C@H]1CC[C@H]2C(=O)N3[C@H](c4cccc(N5CCCC5=O)c4)[C@@H](C)CC[C@H]3C(=O)N2[C@@H]1c1cccc(N2CCCC2=O)c1	-3	9	48	0	16	x	x
O=[N+]([O-])c1ccc(O)c(-c2cc(C(F)(F)F)nc(-c3ccccc3)n2)c1	88*	95*	20	94*	90*	99*	52*
Cc1ccc(NC(=O)Nc2cc(C(F)(F)F)c[nH]c2=O)cc1	10	58*	5	1	35	45*	72*
CCCC(O)(c1ccc(Cl)cc1)C(CN1CCOCC1)c1ccccc1 (stereo not given)	x	2	-32	-5	15	x	x
CCC1CCCCN1S(=O)(=O)c1ccc2c(c1)CCN2C(=O)C1CCC1 (stereo not given)	17	10	14	1	30	x	x
CN(C)CC(C)(C)CNS(=O)(=O)CC12CCC(CC1=O)C2(C)C (stereo not given)	-4	-13	-7	-7	7	x	x
CCn1c(-c2ccc(C)cc2)nn(CC(=O)NCCc2ccccc2)c1=S	19	51*	-112	-4	10	55*	31
CC(C)(C)c1ccc(-n2nc(C#N)c(Cl)cc2=O)cc1	x	100*	66*	-12	-25	100*	1
CC(C)NC(=S)Nc1ccc2nc3n(c(=O)c2c1)CCCCC3	-7	9	-11	-2	-14	x	x
Cc1ccc(-c2cc3nc(-c4ccccc4)cc(N4CCOCC4)n3n2)cc1	x	x	32	6	-1	x	x
OCCCNc1c2ccccc2nc2ccccc12	32	79*	70*	4	-155	82*	44*
CCCCn1c(N)c(N(CCOC)C(=O)c2ccc(-n3c(C)ccc3C)cc2)c(=O)[nH]c1=O	-2	19	-15	-1	-14	x	x
c1ccc(Cn2c(CSc3nnnn3-c3ccccc3)nc3ccccc32)cc1	-4	15	11	40	-23	x	x
